The source made the active and inactive calls. No cut-off for these calls is given here.
How the values were obtained:
[1] = Growth inhibition of human 786-O cells at 10 uM relative to control; type: functional; settings: 786-0, read-out: GI
In short: (§1)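 Each cell line in a 60-line human tumour panel exposed to one 10 μM concentration. Growth inhibition percentage computed as 100 minus the percentage activity relative to control.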

SK-OV-3 = assay: Growth inhibition of human SKOV3 cells at 10 uM relative to control; type: functional; settings: read-out: GI; in short: as §1
NCI/ADR-RES = assay: Growth inhibition of human NCI/ADR-RES cells at 10 uM relative to control; type: functional; settings: read-out: GI; in short: as §1
OVCAR-8 = assay: Growth inhibition of human OVCAR8 cells at 10 uM relative to control; type: functional; settings: read-out: GI; in short: as §1
OVCAR-5 = assay: Growth inhibition of human OVCAR5 cells at 10 uM relative to control; type: functional; settings: read-out: GI; in short: as §1
OVCAR-4 = assay: Growth inhibition of human OVCAR4 cells at 10 uM relative to control; type: functional; settings: read-out: GI; in short: as §1
OVCAR-3 = assay: Growth inhibition of human OVCAR3 cells at 10 uM relative to control; type: functional; settings: read-out: GI; in short: as §1
IGROV-1 = assay: Growth inhibition of human IGROV1 cells at 10 uM relative to control; type: functional; settings: read-out: GI; in short: as §1
UACC-62 = assay: Growth inhibition of human UACC62 cells at 10 uM relative to control; type: functional; settings: read-out: GI
In short: (§2)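 Single-dose screen across the 60-cell-line human tumor panel at 10 μM. Growth inhibition is reported as a percentage, taken as 100 minus the % growth relative to untreated control.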

UACC-257 = assay: Growth inhibition of human UACC257 cells at 10 uM relative to control; type: functional; settings: read-out: GI; in short: as §2
SK-MEL-5 = assay: Growth inhibition of human SK-MEL-5 cells at 10 uM relative to control; type: functional; settings: read-out: GI; in short: as §1
MDA-MB-435 = assay: Growth inhibition of human MDA-MB-435 cells at 10 uM relative to control; type: functional; settings: read-out: GI; in short: as §1
SK-MEL-28 = assay: Growth inhibition of human SK-MEL-28 cells at 10 uM relative to control; type: functional; settings: read-out: GI; in short: as §1
Malme-3M = assay: Growth inhibition of human MALME-3M cells at 10 uM relative to control; type: functional; settings: read-out: GI; in short: as §1
M14 = assay: Growth inhibition of human M14 cells at 10 uM relative to control; type: functional; settings: read-out: GI; in short: as §1
U-251 = assay: Growth inhibition of human U251 cells at 10 uM relative to control; type: functional; settings: read-out: GI; in short: as §2
LOX IMVI = assay: Growth inhibition of human LOXIMVI cells at 10 uM relative to control; type: functional; settings: read-out: GI; in short: as §1
SNB-19 = assay: Growth inhibition of human SNB19 cells at 10 uM relative to control; type: functional; settings: read-out: GI; in short: as §2
SNB-75 = assay: Growth inhibition of human SNB75 cells at 10 uM relative to control; type: functional; settings: read-out: GI; in short: as §2
SF-295 = assay: Growth inhibition of human SF295 cells at 10 uM relative to control; type: functional; settings: read-out: GI; in short: as §1
SF-539 = assay: Growth inhibition of human SF539 cells at 10 uM relative to control; type: functional; settings: read-out: GI; in short: as §1
SW-620 = assay: Growth inhibition of human SW620 cells at 10 uM relative to control; type: functional; settings: read-out: GI; in short: as §2
SF-268 = assay: Growth inhibition of human SF268 cells at 10 uM relative to control; type: functional; settings: read-out: GI; in short: as §1
HT-29 = assay: Growth inhibition of human HT-29 cells at 10 uM relative to control; type: functional; settings: read-out: GI; in short: as §1
KM12 = assay: Growth inhibition of human KM12 cells at 10 uM relative to control; type: functional; settings: read-out: GI; in short: as §1
HCT-116 = assay: Growth inhibition of human HCT116 cells at 10 uM relative to control; type: functional; settings: read-out: GI; in short: as §1
HCT-15 = assay: Growth inhibition of human HCT15 cells at 10 uM relative to control; type: functional; settings: read-out: GI; in short: as §1
COLO 205 = assay: Growth inhibition of human COLO205 cells at 10 uM relative to control; type: functional, cell-based; in short: as §1
HCC 2998 = assay: Growth inhibition of human HCC2998 cells at 10 uM relative to control; type: functional; settings: read-out: GI; in short: as §1
NCI-H460 = assay: Growth inhibition of human NCI-H460 cells at 10 uM relative to control; type: functional; settings: read-out: GI; in short: as §1
NCI-H23 = assay: Growth inhibition of human NCI-H23 cells at 10 uM relative to control; type: functional; settings: read-out: GI; in short: as §1
NCI-H322M = assay: Growth inhibition of human NCI-H322M cells at 10 uM relative to control; type: functional; settings: read-out: GI; in short: as §1
HOP-62 = assay: Growth inhibition of human HOP62 cells at 10 uM relative to control; type: functional; settings: read-out: GI; in short: as §1
NCI-H226 = assay: Growth inhibition of human NCI-H226 cells at 10 uM relative to control; type: functional; settings: read-out: GI; in short: as §1
A549 = assay: Growth inhibition of human A549 cells at 10 uM relative to control; type: functional; settings: read-out: GI; in short: as §1
EKVX = assay: Growth inhibition of human EKVX cells at 10 uM relative to control; type: functional; settings: read-out: GI; in short: as §1
RPMI-8226 = assay: Growth inhibition of human RPMI8226 cells at 10 uM relative to control; type: functional; settings: read-out: GI; in short: as §1
SR = assay: Growth inhibition of human SR cells at 10 uM relative to control; type: functional; settings: read-out: GI; in short: as §2
MOLT-4 = assay: Growth inhibition of human MOLT4 cells at 10 uM relative to control; type: functional; settings: read-out: GI; in short: as §1
K562 = assay: Growth inhibition of human K562 cells at 10 uM relative to control; type: functional; settings: read-out: GI; in short: as §1
CCRF-CEM = assay: Growth inhibition of human CCRF-CEM cells at 10 uM relative to control; type: functional; settings: read-out: GI; in short: as §1
HL-60(TB) = assay: Growth inhibition of human HL-60(TB) cells at 10 uM relative to control; type: functional; settings: read-out: GI
In short: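 Single-dose screen at 10 μM across the 60-cell-line tumour panel. Percent growth inhibition = 100 minus percent growth activity relative to untreated control.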

Mus musculus [2] = assay: Anticonvulsant activity in mouse assessed as protection against maximal electroshock-induced seizure at 1 mmol/kg, ip administered 30 min prior to maximal electroshock-challenge measured after 60 mins relative to control; type: functional
Mus musculus [3] = assay: Anticonvulsant activity in mouse assessed as protection against strychnine-induced seizure at 1 mmol/kg, ip administered 30 min prior to strychnine-challenge measured after 60 mins relative to control; type: functional
Mus musculus [4] = assay: Anticonvulsant activity in mouse assessed as protection against pentylenetetrazol-induced seizure at 1 mmol/kg, ip administered 30 min prior to pentylenetetrazol-challenge measured after 60 mins relative to control; type: functional
T47D = assay: Growth inhibition of human T47D cells at 10 uM relative to control; type: functional; settings: read-out: GI; in short: as §2
[5] = Growth inhibition of human Hs 578T cells at 10 uM relative to control; type: functional; settings: read-out: GI; in short: as §1
MDA-MB-231 = assay: Growth inhibition of human MDA-MB-231 cells at 10 uM relative to control; type: functional; settings: read-out: GI; in short: as §1
MCF7 = assay: Growth inhibition of human MCF7 cells at 10 uM relative to control; type: functional; settings: read-out: GI; in short: as §1
DU-145 = assay: Growth inhibition of human DU145 cells at 10 uM relative to control; type: functional; settings: read-out: GI; in short: as §1
PC-3 = assay: Growth inhibition of human PC3 cells at 10 uM relative to control; type: functional; settings: read-out: GI; in short: as §1
UO-31 = assay: Growth inhibition of human UO31 cells at 10 uM relative to control; type: functional; settings: read-out: GI; in short: as §2
SN12C = assay: Growth inhibition of human SN12C cells at 10 uM relative to control; type: functional; settings: read-out: GI; in short: as §2
RXF 393 = assay: Growth inhibition of human RXF393 cells at 10 uM relative to control; type: functional; settings: read-out: GI; in short: as §1
CAKI-1 = assay: Growth inhibition of human CAKI-1 cells at 10 uM relative to control; type: functional; settings: read-out: GI; in short: as §1
ACHN = assay: Growth inhibition of human ACHN cells at 10 uM relative to control; type: functional; settings: read-out: GI; in short: as §1
A498 = assay: Growth inhibition of human A498 cells at 10 uM relative to control; type: functional; settings: read-out: GI; in short: as §1

Cc1ccccc1-n1c(C)nc2cc(NC(=O)c3ccc(Cl)cc3)ccc2c1=O
inhibition of growth at 10 µM [1]: 32.4%
inhibition of growth at 10 µM (SK-OV-3): 16.8%
inhibition of growth at 10 µM (NCI/ADR-RES): 17.6%
inhibition of growth at 10 µM (OVCAR-8): 16%
inhibition of growth at 10 µM (OVCAR-5): 24.1%
inhibition of growth at 10 µM (OVCAR-4): 69.9%
inhibition of growth at 10 µM (OVCAR-3): 41.1%
inhibition of growth at 10 µM (IGROV-1): 21.4%
inhibition of growth at 10 µM (UACC-62): 57.8%
inhibition of growth at 10 µM (UACC-257): 40.3%
inhibition of growth at 10 µM (SK-MEL-5): 99.1%
inhibition of growth at 10 µM (MDA-MB-435): 56.4%
inhibition of growth at 10 µM (SK-MEL-28): 20.4%
inhibition of growth at 10 µM (Malme-3M): 56.5%
inhibition of growth at 10 µM (M14): 32.3%
inhibition of growth at 10 µM (U-251): 32.4%
inhibition of growth at 10 µM (LOX IMVI): 31.6%
inhibition of growth at 10 µM (SNB-19): 24.2%
inhibition of growth at 10 µM (SNB-75): 21.2%
inhibition of growth at 10 µM (SF-295): 40.3%
inhibition of growth at 10 µM (SF-539): 31.8%
inhibition of growth at 10 µM (SW-620): 14%
inhibition of growth at 10 µM (SF-268): 32.3%
inhibition of growth at 10 µM (HT-29): 38.1%
inhibition of growth at 10 µM (KM12): 24.4%
inhibition of growth at 10 µM (HCT-116): 25.2%
inhibition of growth at 10 µM (HCT-15): 36.3%
growth inhibition (GI) (COLO 205): inactive
inhibition of growth at 10 µM (HCC 2998): 19.1%
inhibition of growth at 10 µM (NCI-H460): 27.5%
inhibition of growth at 10 µM (NCI-H23): 35.7%
inhibition of growth at 10 µM (NCI-H322M): 6%
inhibition of growth at 10 µM (HOP-62): 3%
inhibition of growth at 10 µM (NCI-H226): 12%
inhibition of growth at 10 µM (A549): 27.8%
inhibition of growth at 10 µM (EKVX): 48.5%
inhibition of growth at 10 µM (RPMI-8226): 55.4%
inhibition of growth at 10 µM (SR): 26.3%
inhibition of growth at 10 µM (MOLT-4): 29.3%
inhibition of growth at 10 µM (K562): 44.2%
inhibition of growth at 10 µM (CCRF-CEM): 47.3%
inhibition of growth at 10 µM (HL-60(TB)): 35.5%
Activity (Mus musculus [2]): 50%
Activity (Mus musculus [3]): 0%
Activity (Mus musculus [4]): 0%
inhibition of growth at 10 µM (T47D): 71%
inhibition of growth at 10 µM [5]: 17.9%
inhibition of growth at 10 µM (MDA-MB-231): 42.7%
inhibition of growth at 10 µM (MCF7): 42.2%
inhibition of growth at 10 µM (DU-145): 12.4%
inhibition of growth at 10 µM (PC-3): 39.8%
inhibition of growth at 10 µM (UO-31): 22.2%
inhibition of growth at 10 µM (SN12C): 32.4%
inhibition of growth at 10 µM (RXF 393): 23.2%
inhibition of growth at 10 µM (CAKI-1): 41.2%
inhibition of growth at 10 µM (ACHN): 52%
inhibition of growth at 10 µM (A498): 39.4%
